Test results reported in ChEMBL document CHEMBL1122502, “9-acridinyl and 2-methoxy-6-chloro-9-acridinyl derivatives of aliphatic di-, tri-, and tetraamines. Chemistry, cytostatic activity, and schistosomicidal activity” (1983).

What was measured:
Type in all cases: functional, Mus musculus
[1] = In vitro for cytostatic activity against Cloudman melanoma S91 cells at 1.0 uM concentration.
Summary of the method: (§1)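 Cloudman melanoma S91 cells (doubling time 36 h), 0.1×10^6 per flask, pre-grown 72 h at 37 °C in Ham's F10 with 15% horse serum, 2.5% fetal bovine serum, 8 mM glutamine, penicillin and streptomycin. Medium then replaced with compound at final 0.1, 0.5 or 1.0 μM, with 0.1% DMSO in test and control. After 72 h more, cells trypsinized and counted. Triplicate cultures; cell number given as % of control.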

[2] = Compound was tested in vitro for cytostatic activity against Cloudman melanoma S91 cells at 0.1 uM concentration; summary of the method: as §1
[3] = Compound was tested in vitro for cytostatic activity against Cloudman melanoma S91 cells at 0.5 uM concentration; summary of the method: as §1

Compound | Cell number (% of control) [1] | Cell number (% of control) [2] | Control [3]
COc1ccc2nc3cc(Cl)ccc3c(NCCCCCCNc3c4ccc(Cl)cc4nc4ccc(OC)cc34)c2c1.Cl.Cl.Cl.Cl | 83% |  | 
Cl.c1ccc2c(NCCCN3CCN(CCCNc4c5ccccc5nc5ccccc45)CC3)c3ccccc3nc2c1 | 2% | 24% | 
Cl.Cl.NCCCCCCNc1c2ccccc2nc2ccccc12 | 95% |  | 
COc1ccc2nc3cc(Cl)ccc3c(NCCCN3CCN(CCCNc4c5ccccc5nc5ccccc45)CC3)c2c1.Cl | 20% | 50% | 
Cl.Cl.c1ccc2c(NCCN3CCNCC3)c3ccccc3nc2c1 | 30% |  | 
COc1ccc2nc3cc(Cl)ccc3c(NCCCCCCCCN)c2c1.Cl.Cl.Cl | 86% |  | 
Cl.NCCCN1CCN(CCCNc2c3ccccc3nc3ccccc23)CC1 | 3% | 39% | 
COc1ccc2nc3cc(Cl)ccc3c(NCCCNCCCN)c2c1.Cl | 28% |  | 
COc1ccc2nc3cc(Cl)ccc3c(NCCCNCCCNc3c4ccc(Cl)cc4nc4ccc(OC)cc34)c2c1.Cl | 0% | 85% | 16%
Cl.c1ccc2c(NCCCNCCCNc3c4ccccc4nc4ccccc34)c3ccccc3nc2c1 | 31% | 103% | 
COc1ccc2nc3cc(Cl)ccc3c(NCCCN3CCN(CCCN)CC3)c2c1.Cl | 78% |  | 
COc1ccc2nc3cc(Cl)ccc3c(NCCCN3CCN(CCCNc4c5ccc(Cl)cc5nc5ccc(OC)cc45)CC3)c2c1.Cl | 43% |  | 
CCNCCCCCCNc1c2ccccc2nc2ccccc12.Cl.Cl | 7% | 102% | 
COc1ccc2nc3cc(Cl)ccc3c(NCCCCCCNc3c4ccccc4nc4ccccc34)c2c1.Cl.Cl.Cl | 49% |  | 
COc1ccc2nc3cc(Cl)ccc3c(NCCCCCCCCNc3c4ccccc4nc4ccccc34)c2c1.Cl.Cl.Cl | 44% |  | 
Cl.Cl.c1ccc2c(NCCCCCCNc3c4ccccc4nc4ccccc34)c3ccccc3nc2c1 | 39% |  | 
COc1ccc2nc3cc(Cl)ccc3c(NCCCNCCCNc3c4ccccc4nc4ccccc34)c2c1.Cl | 3% | 66% | 
COc1ccc2nc3cc(Cl)ccc3c(NCCCCCCN)c2c1.Cl.Cl.Cl | 105% | 105% | 
